Experimental data published in ChEMBL document CHEMBL4007402 (J Med Chem, 2017).

How the values were obtained:
[1] = Growth inhibition of mouse BAF3 cells after 72 hrs by CellTiter-Glo or CCK-8 assay; assay type: cell-based
In short: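 Isogenic murine BaF3 cells transformed with TEL-fused kinases, whose proliferation depends on the fused kinase, were used. Parental BaF3 cells served as the general selectivity counter-screen. The anti-proliferative read-out was reported as GI50.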

[2] = target: T1, Cytoplasmic tyrosine-protein kinase BMX (Homo sapiens) (UniProt P51813)
T1 sequence (whole entry): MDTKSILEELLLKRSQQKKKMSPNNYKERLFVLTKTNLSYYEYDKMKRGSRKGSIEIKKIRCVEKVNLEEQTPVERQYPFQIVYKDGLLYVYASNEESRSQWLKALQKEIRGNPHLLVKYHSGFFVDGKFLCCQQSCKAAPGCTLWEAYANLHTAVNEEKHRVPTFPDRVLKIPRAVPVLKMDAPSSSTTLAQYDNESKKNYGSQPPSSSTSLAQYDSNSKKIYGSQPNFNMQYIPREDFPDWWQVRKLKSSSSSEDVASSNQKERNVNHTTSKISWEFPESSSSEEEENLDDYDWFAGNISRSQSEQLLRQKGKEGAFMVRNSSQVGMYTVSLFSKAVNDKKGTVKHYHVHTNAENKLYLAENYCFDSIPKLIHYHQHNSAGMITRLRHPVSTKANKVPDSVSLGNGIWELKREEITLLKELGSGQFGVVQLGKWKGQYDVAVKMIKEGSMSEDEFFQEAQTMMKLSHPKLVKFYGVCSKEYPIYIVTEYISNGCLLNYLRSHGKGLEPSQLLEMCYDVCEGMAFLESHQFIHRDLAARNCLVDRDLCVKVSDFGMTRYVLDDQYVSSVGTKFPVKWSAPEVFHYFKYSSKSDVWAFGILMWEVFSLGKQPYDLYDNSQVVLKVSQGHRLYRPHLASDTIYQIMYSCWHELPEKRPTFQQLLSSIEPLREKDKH

Row | Compound | GI50 [2] | GI50 at 72 h [1]
1 | C=CC(=O)Nc1cc(Nc2ncc(C(=O)Nc3cc(NC(=O)c4ccc(OC)cc4)ccc3C)c(NC)n2)ccc1C | 1100 nM | > 10 µM
2 | C=CC(=O)Nc1cc(Nc2ncc(C(=O)Nc3cc(C(=O)Nc4cccc(C(F)(F)F)c4)ccc3C)c(NC)n2)ccc1C | 8 nM | 4.9 µM
3 | C=CC(=O)Nc1cc(Nc2ncc(C(=O)Nc3cc(C(=O)Nc4cc(OC)c(OC)c(OC)c4)ccc3C)c(NC)n2)ccc1C | 98 nM | > 10 µM
4 | C=CC(=O)Nc1cc(Nc2ncc(C(=O)Nc3cc(NC(=O)c4cc(OC)cc(OC)c4)ccc3C)c(NC)n2)ccc1C | 119 nM | > 10 µM
5 | C=CC(=O)Nc1cc(Nc2ncc(C(=O)Nc3cc(NC(=O)c4ccc5c(c4)OCCO5)ccc3C)c(NC)n2)ccc1C | 155 nM | > 10 µM
6 | C=CC(=O)Nc1cc(Nc2ncc3c(n2)N(C)C(=O)N(c2cc(NC(=O)[C@H]4CC[C@H](CCCC)CC4)ccc2C)C3)ccc1C | 2490 nM | 5.08 µM
7 | C=CC(=O)Nc1cc(Nc2ncc3c(n2)N(C)C(=O)N(c2cc(NC(=O)[C@@H](N)Cc4ccccc4)ccc2C)C3)ccc1C |  | > 10 µM
8 | C=CC(=O)Nc1cc(Nc2ncc3c(n2)N(C)C(=O)N(c2cc(NC(=O)c4cccc(C(F)(F)F)c4)ccc2C)C3)ccc1C |  | 0.74 µM
9 | C=CC(=O)Nc1cc(Nc2ncc(C(=O)Nc3cc(NC(=O)c4ccc(OC)c(OC)c4)ccc3C)c(NC)n2)ccc1C | 1000 nM | > 10 µM
10 | C=CC(=O)Nc1cc(Nc2ncc(C(=O)Nc3cc(NC(=O)c4ccc5c(c4)OCO5)ccc3C)c(NC)n2)ccc1C | 1080 nM | > 10 µM
11 | Cc1ccc(Nc2ncc3c(n2)N(C)C(=O)N(c2cc(NC(=O)c4cccc(C(F)(F)F)c4)ccc2C)C3)cn1 |  | 0.12 µM
12 | C=CC(=O)Nc1cc(Nc2ncc(C(=O)Nc3cc(NC(=O)c4cc(C)ccc4F)ccc3C)c(NC)n2)ccc1C | 44 nM | > 10 µM
13 | C=CC(=O)Nc1cc(Nc2ncc3c(n2)N(C)C(=O)N(c2cc(NC(=O)c4ccc5c(c4)CCCC5)ccc2C)C3)ccc1C |  | > 10 µM
14 | C=CC(=O)Nc1cc(Nc2ncc(C(=O)Nc3cc(NC(=O)c4cccc(OC)c4)ccc3C)c(NC)n2)ccc1C | 6000 nM | > 10 µM
15 | C=CC(=O)Nc1cc(Nc2ncc(C(=O)Nc3cc(NC(=O)c4ccccc4OC)ccc3C)c(NC)n2)ccc1C | 670 nM | > 10 µM

Now from value to compound, other results behind:

Row | GI50 [2] | Compound | GI50 at 72 h [1]
16 | > 10000 nM | C=CC(=O)Nc1cc(Nc2ncc3c(n2)N(C)C(=O)N(c2cc(NC(=O)[C@@H](N)Cc4cc5ccccc5[nH]4)ccc2C)C3)ccc1C | > 10 µM
17 | 690 nM | C=CC(=O)Nc1cc(Nc2ncc3c(n2)N(C)C(=O)N(c2cc(NC(=O)c4cc(OC)cc(OC)c4)ccc2C)C3)ccc1C | > 10 µM
18 | 2280 nM | C=CC(=O)Nc1cc(Nc2ncc3c(n2)N(C)C(=O)N(c2cc(NC(=O)[C@H]4CC[C@H](C)CC4)ccc2C)C3)ccc1C | 8.81 µM
19 | 3000 nM | C=CC(=O)Nc1cc(Nc2ncc3c(n2)N(C)C(=O)N(c2cc(NC(=O)c4cc(OC)ccc4OC)ccc2C)C3)ccc1C | > 10 µM
20 | 31 nM | C=CC(=O)Nc1cc(Nc2ncc3c(n2)N(C)C(=O)N(c2cc(NC(=O)c4cc(C)ccc4F)ccc2C)C3)ccc1C | > 10 µM
21 | 5280 nM | C=CC(=O)Nc1cc(Nc2ncc3c(n2)N(C)C(=O)N(c2cc(NC(=O)[C@H]4CC[C@H](C(C)C)CC4)ccc2C)C3)ccc1C | > 10 µM
22 | 1030 nM | C=CC(=O)Nc1cc(Nc2ncc3c(n2)N(C)C(=O)N(c2cc(NC(=O)c4ccc(N(C)C)cc4)ccc2C)C3)ccc1C | > 10 µM
23 | 240 nM | C=CC(=O)Nc1cc(Nc2ncc3c(n2)N(C)C(=O)N(c2cc(NC(=O)c4ccc(OC)c(OC)c4)ccc2C)C3)ccc1C | 8.13 µM
24 | 1070 nM | C=CC(=O)Nc1cc(Nc2ncc3c(n2)N(C)C(=O)N(c2cc(NC(=O)c4ccc(OC)cc4)ccc2C)C3)ccc1C | > 10 µM
25 | 230 nM | C=CC(=O)Nc1cc(Nc2ncc3c(n2)N(C)C(=O)N(c2cc(NC(=O)c4ccc5c(c4)OCO5)ccc2C)C3)ccc1C | > 10 µM
26 | 780 nM | C=CC(=O)Nc1cc(Nc2ncc3c(n2)N(C)C(=O)N(c2cc(NC(=O)c4cc(C(F)(F)F)cc(C(F)(F)F)c4)ccc2C)C3)ccc1C | > 10 µM
27 | 640 nM | C=CC(=O)Nc1cc(Nc2ncc3c(n2)N(C)C(=O)N(c2cc(NC(=O)[C@H]4CC[C@H](CCC)CC4)ccc2C)C3)ccc1C | 7.4 µM
28 | 5930 nM | C=CC(=O)Nc1cc(Nc2ncc3c(n2)N(C)C(=O)N(c2cc(NC(=O)c4cc(OC)c(OC)c(OC)c4)ccc2C)C3)ccc1C | > 10 µM
29 | 2780 nM | C=CC(=O)Nc1cc(Nc2ncc3c(n2)N(C)C(=O)N(c2cc(NC(=O)c4c(C)cccc4F)ccc2C)C3)ccc1C | > 10 µM
30 | 3010 nM | C=CC(=O)Nc1cc(Nc2ncc3c(n2)N(C)C(=O)N(c2cc(NC(=O)c4ccccc4OC)ccc2C)C3)ccc1C | > 10 µM
31 | > 10000 nM | C=CC(=O)Nc1cc(Nc2ncc3c(n2)N(C)C(=O)N(c2cc(NC(=O)c4ccc5c(c4)OCCO5)ccc2C)C3)ccc1C | > 10 µM
32 | 2740 nM | C=CC(=O)Nc1cc(Nc2ncc3c(n2)N(C)C(=O)N(c2cc(NC(=O)c4ccc(OC)cc4OC)ccc2C)C3)ccc1C | > 10 µM
33 | 1240 nM | C=CC(=O)Nc1cc(Nc2ncc3c(n2)N(C)C(=O)N(c2cc(NC(=O)c4ccc(C)c(C(F)(F)F)c4)ccc2C)C3)ccc1C | > 10 µM
34 | 8350 nM | C=CC(=O)Nc1cc(Nc2ncc3c(n2)N(C)C(=O)N(c2cc(NC(=O)[C@@H](N)CCC(=O)OC(C)(C)C)ccc2C)C3)ccc1C | > 10 µM
35 | 5900 nM | C=CC(=O)Nc1cc(Nc2ncc3c(n2)N(C)C(=O)N(c2cc(NC(=O)[C@H]4CC[C@H](C(F)(F)F)CC4)ccc2C)C3)ccc1C | > 10 µM
36 | 130 nM | C=CC(=O)Nc1cc(Nc2ncc3c(n2)N(C)C(=O)N(c2cc(NC(=O)[C@@H](N)CC(C)C)ccc2C)C3)ccc1C | > 10 µM
